The text below walks through data of ChEMBL document CHEMBL4513216, “Probing the Open Global Health Chemical Diversity Library for Multistage-Active Starting Points for Next-Generation Antimalarials” (ACS Infect Dis, 2020).

The nature of this series: Toxicity liver stage against HepG2, at 10uM. As to conditions: human, HepG2-A16-CD81EGFP cells; read-out: INHIBITION
It counts as cell-based. Details: test concentration 10 uM, cell line HepG2-A16-CD81EGFP. The method, boiled down: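 Uninfected HepG2-A16-CD81EGFP cells, 3 × 10^3 per well, 1536-well, plated on prespotted compound at 10 μM final, parasite-free screening media added to match infected plates; puromycin 10 μM positive, DMSO 0.5% negative; run in parallel with 48 h PbLuc assay at 37 °C, 5% CO2; viability by CellTiter-Glo luminescence, normalized to controls.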
With `CNc1ncccc1CN1CCN2CCN(C)CC2C1` (configuration not stated), the cytotoxicity at 10 µM is -2.46%.
In the case of `O=C1CCCCN1CC(=O)N1CCCC(c2ccccc2)C1` (configuration not stated), the cytotoxicity at 10 µM is -1.05%.
For `CC(=O)N1CC(=O)N(c2ccsc2)CC12CCN(Cc1ccoc1)C2` (configuration not stated) the value was 5.56%; for `c1cc2c(cc1Cn1cc(C3CCCNC3)nn1)CCCO2` (configuration not stated), -5.24%; for `CC(C)c1nnc2n1CCN(Cc1nc3c(F)cccc3[nH]1)C2`, -9.14%.
On to `C=C(C)COc1ccccc1C(=O)N(C)C(C)c1c(C)n[nH]c1C` (configuration not stated), for which the cytotoxicity at 10 µM is 3.23%.
Take `CC(NC(=O)N(C)CCCOc1ccc(F)cc1)c1nncn1C` (configuration not stated): the cytotoxicity at 10 µM was determined as 2.48%.
`CCOCC1CN(CC2CCC2)Cc2nnn(CC3CC3)c21` (configuration not stated): the cytotoxicity at 10 µM worked out at 12.7%.
As to `Cc1ncsc1CN1CC[C@H]2OCC[C@@]2(C(=O)NC(C)C)C1`, the cytotoxicity at 10 µM amounted to 9.38%.
Consider `Cc1cnc(-c2nc(O)c3c(n2)CN(C(=O)C2CCCO2)CC3)cn1` (configuration not stated), for which the cytotoxicity at 10 µM was -0.661%.
Regarding `Cc1nc(C2CCCN2C(=O)c2ccccc2)ncc1C(N)=O` (configuration not stated), the cytotoxicity at 10 µM was -1.47%.
With `N#CCCSc1sc2c(O)cc(O)nc2c1C#N`, the cytotoxicity at 10 µM was -6.11%.
On to `Cc1cc(N2CCN(Cc3ccc(-c4cc[nH]n4)o3)CC2)cc(C)n1`, for which the cytotoxicity at 10 µM was 2.17%.
`CC[C@@H]1N(Cc2ccncc2)CCC[C@]12CCC(=O)N2C`: the cytotoxicity at 10 µM stood at 10.5%.
Take `CS(=O)(=O)N1CCO[C@@H]2CN(C(=O)N3CCCC3)CC[C@@H]2C1`: the cytotoxicity at 10 µM was -101%.
As to `CCNc1nc(-c2cccnc2)c(-c2ccnc(NCCO)n2)s1`, the cytotoxicity at 10 µM is -13.7%.
As for `CN(C)CCN1CCC2(CCN(C(=O)c3cccc(F)c3)CC2)C1=O`, the cytotoxicity at 10 µM was -6.19%.
For `CN(C)C(=O)NCc1cc2n(n1)CCCN(CC1CCCNC1)C2` (configuration not stated) the value was -4.07%; for `N#Cc1c(CN2CCCC2Cn2cccn2)cn2ccccc12` (configuration not stated), -4.67%.
In the case of `O=C(NCCC1COc2ccccc2O1)c1ccc(-c2cc[nH]n2)nc1` (configuration not stated), the cytotoxicity at 10 µM was -6.84%.
Consider `Fc1ccc2[nH]c3c(c2c1)CCN1C(c2ccccn2)N2CCC31CC2` (configuration not stated), for which the cytotoxicity at 10 µM came out at 6.16%.
For `O=C(Nc1ccc(F)cc1)C1CCc2ccccc2N1` (configuration not stated), the cytotoxicity at 10 µM worked out at 2.4%.
As for `CCN1C[C@@H]2C[C@H](C(=O)NCc3cccnc3)[C@H](C1)O2`, the cytotoxicity at 10 µM amounted to 2.01%.
Take `CCC(NC(=O)c1nn(C)cc1C(=O)O)c1ccc(C)cc1C` (configuration not stated): the cytotoxicity at 10 µM was -8.66%.
For `O=C(NCCNc1ncccn1)N1CCCC1` the value was -12.8%.
As to `CS(=O)(=O)NC(=O)c1ccn(-c2cccc(Br)c2)n1`, the cytotoxicity at 10 µM is -3.64%.
Regarding `CS(=O)(=O)c1cnc(C2CCCC2)nc1C1CCCNC1` (configuration not stated), the cytotoxicity at 10 µM was -6.35%.
As to `CCn1ncc2c1CCCC2NCc1ccc(OC)cc1OC` (configuration not stated), the cytotoxicity at 10 µM was -2.06%.
As for `NC(=O)C1(c2cnccn2)CCCN1Cc1cc2ccccc2o1` (configuration not stated), the cytotoxicity at 10 µM was -1.19%.
For `CCOc1nnc(CN2CCC(c3cc4ccccc4[nH]3)CC2)s1` the value was 20.6%.
Regarding `Cc1nc2cc(C3CCOCC3)nn2c(NCC2COCCO2)c1C` (configuration not stated), the cytotoxicity at 10 µM came to 0.135%.
The same measure for `Cc1csc(N2CCN(CC(=O)Nc3c(C)n[nH]c3C)CC2C)n1` (configuration not stated): -14.4%.
Take `Cc1cc(NCC2CCS(=O)(=O)C2)n2nc(C)cc2n1` (configuration not stated): the cytotoxicity at 10 µM was determined as 1.41%.
The same measure for `CCOCCN1CCN(CC(=O)N2CCCC2)CC1CC` (configuration not stated): -2.47%; for `CC(=O)N1CCCC1C(=O)N1CCC(=Cc2cccc(F)c2)CC1` (configuration not stated): 3.5%; for `COCCN1CCC2(CC1)CN(C(=O)c1ccccc1)CCO2`: 1.61%.
The same measure for `Cc1ncsc1C(=O)NC1CCN(CCC#N)CC1`: -8.87%; for `O[C@@H]1C[C@@H](c2nc(-c3cccnc3)no2)N(C2CCOCC2)C1`: -4.03%.
`CNS(=O)(=O)CC(=O)N1CCCc2cc(Br)ccc21`: the cytotoxicity at 10 µM was -12.5%.
The same measure for `O=C(NCc1cccnc1)c1nc2c(s1)CCCN2C(=O)C1CC1`: -93%.
For `Cc1nc(N(Cc2ccncc2)CC2CCCO2)c2ccsc2n1` (configuration not stated) the value was -155%.
Regarding `CC(C)NC(=O)c1nc(COc2ccc3c(c2)OCO3)no1`, the cytotoxicity at 10 µM is -1.11%.
For `CCn1cc(NC(=O)NCC(C)N(C)C2CC2)cn1` (configuration not stated) the value was -3.54%; for `O=C(NCCc1cccc(F)c1)C1(n2cnnn2)CCCCC1`, 1.04%.
As to `COC(=O)c1ccc(N2CCN(C(=O)c3cnn(C)c3)C(C)C2)cc1` (configuration not stated), the cytotoxicity at 10 µM is -11.5%.
The same measure for `CCOC(C)C(=O)Nc1ccc(Sc2nncn2C)c(Cl)c1` (configuration not stated): -1.37%; for `O=C(C1CNCCO1)N1CCC(c2cc(N3CCCC3)ncn2)CC1` (configuration not stated): 6.15%; for `Cc1nn(C)c(C)c1C1CCCN1C(=O)c1ccc(C(N)=O)s1` (configuration not stated): -1.52%.
For `Cn1cccc1C(=O)NC(C)(C(N)=O)c1cccc(Cl)c1` (configuration not stated), the cytotoxicity at 10 µM was 4.07%.
The same measure for `COc1ccc(CCn2cnnc2[S+](C)[O-])cc1` (configuration not stated): 3.4%; for `c1cnn(CC2CN(Cc3csc(C4CCCCC4)n3)CCO2)c1` (configuration not stated): -6.37%; for `CN1CCN(Cc2cn3c(n2)CN(C(=O)c2ccco2)CC3)CC1`: -4%.
In the case of `Cn1cc(C(=O)N2CCOc3ccccc32)ccc1=O`, the cytotoxicity at 10 µM was 13%.
With `O=C(Cc1ccsc1)N1CCCC2(COCCN(CC3CC3)C2)C1` (configuration not stated), the cytotoxicity at 10 µM is -127%.
In the case of `CC(NC(=O)OC(C)(C)C)c1nnc(S(=O)(=O)Cc2ccccc2Cl)o1` (configuration not stated), the cytotoxicity at 10 µM came to 0.935%.
For the compound `CC(C)N[C@@H]1CC[C@@H]1NC(=O)c1ccccc1OC(F)(F)C(F)F`, the cytotoxicity at 10 µM was 1.77%.
Turning to `COC(=O)CNC(=O)C1(NC(=O)c2ccc3[nH]ncc3c2)CCCC1`, the cytotoxicity at 10 µM is -2.23%.
For `Cc1ccccc1C(NC(=O)CCCS(C)(=O)=O)C(C)(C)C` (configuration not stated), the cytotoxicity at 10 µM is -9.4%.
For the compound `Cc1nc(N)ncc1C(=O)N1CCCC1(C)C(=O)N(C)C` (configuration not stated), the cytotoxicity at 10 µM was found to be 10.2%.
For `CCc1c(C)sc(NC(=O)CN2CCOCC2)c1C(=O)OC`, the cytotoxicity at 10 µM was 19.3%.
Consider `COc1ccccc1OC1CN(C(=O)c2c(C)nc3ccc(C)cn23)C1`, for which the cytotoxicity at 10 µM is -0.376%.
Take `CCN(CC(=O)N(C)C)S(=O)(=O)c1cnc2c(c1)c(C)nn2C`: the cytotoxicity at 10 µM was determined as 2.59%.
As to `O=C1N(CC2CC2)CCC12CCN(c1ncccn1)CC2`, the cytotoxicity at 10 µM was 3.77%.
With `CCCSc1ncc(-c2nccn2CCO)cn1`, the cytotoxicity at 10 µM was -12.9%.
For `CC(C)Nc1nc2c(s1)C(=O)CN(C(=O)NCc1ccccc1)C2` the value was 75.6%; for `COCCN1CCO[C@@H]2CN(C(=O)c3ccc4[nH]ccc4c3)CC[C@@H]2C1`, -110%.
As for `O=C(c1ccccn1)N1Cc2ccccc2OC2(CCOCC2)C1`, the cytotoxicity at 10 µM was -12.9%.
Take `CC(=O)N1CCCC1CCc1ccnc(-c2cncnc2)c1` (configuration not stated): the cytotoxicity at 10 µM amounted to 1.24%.
For `CCCS(=O)(=O)N1CC(=O)N(CCCc2ccccc2)CC(O)C1` (configuration not stated) the value was -17%.
`OC1(CN2CCCCC2)CCN(c2ccc(C(F)(F)F)cn2)C1` (configuration not stated): the cytotoxicity at 10 µM is -11%.
The same measure for `Cn1cc(N2CC3(CCN(Cc4ccoc4)CC3)OCC2=O)cn1`: -1.66%; for `Cn1c(=O)oc2ccc(NC(=O)N3CCc4ccccc4C3)cc21`: -5.66%.
